Assay results published in ChEMBL document CHEMBL1629498, “The synthesis of phenylalanine-derived C5-substituted rhodanines and their activity against selected methicillin-resistant Staphylococcus aureus (MRSA) strains” (2010).
≈ marks a conversion by molar mass, not a printed value.

Columns and labels:
Format in all cases: functional
Staphylococcus aureus [1] = test: Antibacterial activity against methicillin resistant Staphylococcus aureus ATCC 700787 by microdilution method
In short: (§1)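 Broth microdilution MIC in cation-adjusted Mueller Hinton II broth. Compounds were made up at 2 mg/mL (starting solution) in DMF plus broth, with DMF ≤0.5% of media, then serially diluted in broth. Inoculum was a 0.5 McFarland suspension, 0.2 mL diluted into 40 mL broth and added to wells. Drug-free controls were included. MIC was the well with no turbidity versus controls; each strain was tested at least in triplicate.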

Staphylococcus aureus [2] = test: Antibacterial activity against methicillin resistant Staphylococcus aureus ATCC BAA-39 by microdilution method; in short: as §1
Staphylococcus aureus [3] = test: Antibacterial activity against methicillin resistant Staphylococcus aureus ATCC BAA-1680 by microdilution method; in short: as §1
Staphylococcus aureus [4] = test: Antibacterial activity against methicillin resistant Staphylococcus aureus ATCC 700698 by microdilution method; in short: as §1
Staphylococcus aureus [5] = test: Antibacterial activity against methicillin resistant Staphylococcus aureus ATCC 34404 by microdilution method; in short: as §1

## O=C(O)CN1C(=O)/C(=C/c2ccc(Cl)c(Cl)c2)SC1=S
Staphylococcus aureus [1]
  MIC: 125 µg/mL (≈ 359 µM)
Staphylococcus aureus [2]
  MIC: 125 µg/mL (≈ 359 µM)
Staphylococcus aureus [3]
  MIC: 125 µg/mL (≈ 359 µM)
Staphylococcus aureus [4]
  MIC: 125 µg/mL (≈ 359 µM)
Staphylococcus aureus [5]
  MIC: 125 µg/mL (≈ 359 µM)

## O=C(O)CN1C(=O)/C(=C/c2cccc(Oc3ccccc3)c2)SC1=S
Staphylococcus aureus [1]
  MIC: 31.2 µg/mL (≈ 84.1 µM)
Staphylococcus aureus [2]
  MIC: 31.2 µg/mL (≈ 84.1 µM)
Staphylococcus aureus [3]
  MIC: 31.2 µg/mL (≈ 84.1 µM)
Staphylococcus aureus [4]
  MIC: 31.2 µg/mL (≈ 84.1 µM)
Staphylococcus aureus [5]
  MIC: 31.2 µg/mL (≈ 84.1 µM)

## CCCC(C(=O)O)N1C(=O)/C(=C/c2ccc(Cl)cc2Cl)SC1=S (stereo not given)
Staphylococcus aureus [1]
  MIC: 15.6 µg/mL (≈ 40 µM)
Staphylococcus aureus [2]
  MIC: 15.6 µg/mL (≈ 40 µM)
Staphylococcus aureus [3]
  MIC: 15.6 µg/mL (≈ 40 µM)
Staphylococcus aureus [4]
  MIC: 15.6 µg/mL (≈ 40 µM)
Staphylococcus aureus [5]
  MIC: 15.6 µg/mL (≈ 40 µM)

## CC(C)CC(C(=O)O)N1C(=O)/C(=C/c2ccc(Cl)cc2Cl)SC1=S (stereo not given)
Staphylococcus aureus [1]
  MIC: 15.6 µg/mL (≈ 38.6 µM)
Staphylococcus aureus [2]
  MIC: 15.6 µg/mL (≈ 38.6 µM)
Staphylococcus aureus [3]
  MIC: 15.6 µg/mL (≈ 38.6 µM)
Staphylococcus aureus [4]
  MIC: 15.6 µg/mL (≈ 38.6 µM)
Staphylococcus aureus [5]
  MIC: 15.6 µg/mL (≈ 38.6 µM)

## CC(C(=O)O)N1C(=O)/C(=C/c2ccc(Cl)cc2Cl)SC1=S (stereo not given)
Staphylococcus aureus [1]
  MIC: 125 µg/mL (≈ 345 µM)
Staphylococcus aureus [2]
  MIC: 125 µg/mL (≈ 345 µM)
Staphylococcus aureus [4]
  MIC: 125 µg/mL (≈ 345 µM)

## O=C(O)C(Cc1ccccc1)N1C(=O)/C(=C/c2ccc(Cl)cc2Cl)SC1=S (stereo not given)
Staphylococcus aureus [1]
  MIC: 15.6 µg/mL (≈ 35.6 µM)
Staphylococcus aureus [2]
  MIC: 15.6 µg/mL (≈ 35.6 µM)
Staphylococcus aureus [3]
  MIC: 15.6 µg/mL (≈ 35.6 µM)
Staphylococcus aureus [4]
  MIC: 15.6 µg/mL (≈ 35.6 µM)
Staphylococcus aureus [5]
  MIC: 15.6 µg/mL (≈ 35.6 µM)

## CC(C)C(C(=O)O)N1C(=O)/C(=C/c2ccc(Cl)cc2Cl)SC1=S (stereo not given)
Staphylococcus aureus [1]
  MIC: 15.6 µg/mL (≈ 40 µM)
Staphylococcus aureus [2]
  MIC: 15.6 µg/mL (≈ 40 µM)
Staphylococcus aureus [3]
  MIC: 15.6 µg/mL (≈ 40 µM)
Staphylococcus aureus [4]
  MIC: 15.6 µg/mL (≈ 40 µM)
Staphylococcus aureus [5]
  MIC: 15.6 µg/mL (≈ 40 µM)

## O=C(O)CN1C(=O)/C(=C/c2ccccc2[N+](=O)[O-])SC1=S
Staphylococcus aureus [1]
  MIC: 62.5 µg/mL (≈ 193 µM)
Staphylococcus aureus [2]
  MIC: 62.5 µg/mL (≈ 193 µM)
Staphylococcus aureus [3]
  MIC: 62.5 µg/mL (≈ 193 µM)
Staphylococcus aureus [4]
  MIC: 62.5 µg/mL (≈ 193 µM)
Staphylococcus aureus [5]
  MIC: 62.5 µg/mL (≈ 193 µM)

## O=C(O)CN1C(=O)/C(=C/c2ccc([N+](=O)[O-])cc2)SC1=S
Staphylococcus aureus [1]
  MIC: 250 µg/mL (≈ 771 µM)
Staphylococcus aureus [2]
  MIC: 250 µg/mL (≈ 771 µM)
Staphylococcus aureus [3]
  MIC: 250 µg/mL (≈ 771 µM)
Staphylococcus aureus [4]
  MIC: 250 µg/mL (≈ 771 µM)
Staphylococcus aureus [5]
  MIC: 250 µg/mL (≈ 771 µM)

## CC(C)C(C(=O)O)N1C(=O)/C(=C/c2cccc3ccccc23)SC1=S (stereo not given)
Staphylococcus aureus [1]
  MIC: 62.5 µg/mL (≈ 168 µM)
Staphylococcus aureus [2]
  MIC: 62.5 µg/mL (≈ 168 µM)
Staphylococcus aureus [3]
  MIC: 62.5 µg/mL (≈ 168 µM)
Staphylococcus aureus [4]
  MIC: 62.5 µg/mL (≈ 168 µM)
Staphylococcus aureus [5]
  MIC: 62.5 µg/mL (≈ 168 µM)

## CC(C)C(C(=O)O)N1C(=O)/C(=C/c2ccc(F)cc2)SC1=S (stereo not given)
Staphylococcus aureus [1]
  MIC: 62.5 µg/mL (≈ 184 µM)
Staphylococcus aureus [2]
  MIC: 62.5 µg/mL (≈ 184 µM)
Staphylococcus aureus [4]
  MIC: 62.5 µg/mL (≈ 184 µM)

## CC(C)C(C(=O)O)N1C(=O)/C(=C/c2ccccc2Cl)SC1=S (stereo not given)
Staphylococcus aureus [1]
  MIC: 62.5 µg/mL (≈ 176 µM)
Staphylococcus aureus [2]
  MIC: 62.5 µg/mL (≈ 176 µM)
Staphylococcus aureus [4]
  MIC: 62.5 µg/mL (≈ 176 µM)

## O=C(O)CN1C(=O)/C(=C/C=C/c2ccccc2)SC1=S
Staphylococcus aureus [1]
  MIC: 250 µg/mL (≈ 819 µM)
Staphylococcus aureus [2]
  MIC: 250 µg/mL (≈ 819 µM)
Staphylococcus aureus [3]
  MIC: 250 µg/mL (≈ 819 µM)
Staphylococcus aureus [4]
  MIC: 250 µg/mL (≈ 819 µM)
Staphylococcus aureus [5]
  MIC: 250 µg/mL (≈ 819 µM)

## CCSCC(C(=O)O)N1C(=O)/C(=C/c2ccc(Cl)cc2Cl)SC1=S (stereo not given)
Staphylococcus aureus [1]
  MIC: 31.2 µg/mL (≈ 74 µM)
Staphylococcus aureus [2]
  MIC: 31.2 µg/mL (≈ 74 µM)
Staphylococcus aureus [3]
  MIC: 31.2 µg/mL (≈ 74 µM)
Staphylococcus aureus [4]
  MIC: 31.2 µg/mL (≈ 74 µM)
Staphylococcus aureus [5]
  MIC: 31.2 µg/mL (≈ 74 µM)

## COc1ccc(/C=C2\SC(=S)N(CC(=O)O)C2=O)cc1
Staphylococcus aureus [1]
  MIC: 250 µg/mL (≈ 808 µM)
Staphylococcus aureus [2]
  MIC: 250 µg/mL (≈ 808 µM)
Staphylococcus aureus [3]
  MIC: 250 µg/mL (≈ 808 µM)
Staphylococcus aureus [4]
  MIC: 250 µg/mL (≈ 808 µM)
Staphylococcus aureus [5]
  MIC: 200 µg/mL (≈ 646 µM)

## O=C(O)CN1C(=O)/C(=C/c2ccnc3ccccc23)SC1=S
Staphylococcus aureus [1]
  MIC: 250 µg/mL (≈ 757 µM)
Staphylococcus aureus [2]
  MIC: 500 µg/mL (≈ 1510 µM)
Staphylococcus aureus [3]
  MIC: 250 µg/mL (≈ 757 µM)
Staphylococcus aureus [4]
  MIC: 500 µg/mL (≈ 1510 µM)
Staphylococcus aureus [5]
  MIC: 200 µg/mL (≈ 605 µM)

## O=C(O)CN1C(=O)/C(=C/C2CCCCC2)SC1=S
Staphylococcus aureus [1]
  MIC: 31.2 µg/mL (≈ 109 µM)
Staphylococcus aureus [2]
  MIC: 31.2 µg/mL (≈ 109 µM)
Staphylococcus aureus [3]
  MIC: 31.2 µg/mL (≈ 109 µM)
Staphylococcus aureus [4]
  MIC: 31.2 µg/mL (≈ 109 µM)
Staphylococcus aureus [5]
  MIC: 31.2 µg/mL (≈ 109 µM)

## O=C(O)C(Cc1ccccc1)N1C(=O)/C(=C/c2ccccc2[N+](=O)[O-])SC1=S (stereo not given)
Staphylococcus aureus [1]
  MIC: 125 µg/mL (≈ 302 µM)
Staphylococcus aureus [2]
  MIC: 62.5 µg/mL (≈ 151 µM)
Staphylococcus aureus [3]
  MIC: 62.5 µg/mL (≈ 151 µM)
Staphylococcus aureus [4]
  MIC: 62.5 µg/mL (≈ 151 µM)
Staphylococcus aureus [5]
  MIC: 125 µg/mL (≈ 302 µM)

## O=C(O)C(Cc1ccccc1)N1C(=O)/C(=C/c2cccc(Oc3ccccc3)c2)SC1=S (stereo not given)
Staphylococcus aureus [1]
  MIC: 3.9 µg/mL (≈ 8.45 µM)
Staphylococcus aureus [2]
  MIC: 3.9 µg/mL (≈ 8.45 µM)
Staphylococcus aureus [3]
  MIC: 1.95 µg/mL (≈ 4.22 µM)
Staphylococcus aureus [4]
  MIC: 3.9 µg/mL (≈ 8.45 µM)
Staphylococcus aureus [5]
  MIC: 1.95 µg/mL (≈ 4.22 µM)

## O=C(O)c1cn(C2CC2)c2cc(N3CCNCC3)c(F)cc2c1=O [CIPROFLOXACIN]
Staphylococcus aureus [1]
  MIC: 62.5 µg/mL (≈ 189 µM)

## CC1(C)S[C@@H]2[C@H](NC(=O)Cc3ccccc3)C(=O)N2[C@H]1C(=O)O [PENICILLIN G]
Staphylococcus aureus [1]
  MIC: 31.2 µg/mL (≈ 93.5 µM)
Staphylococcus aureus [2]
  MIC: 31.2 µg/mL (≈ 93.5 µM)
Staphylococcus aureus [3]
  MIC: 62.5 µg/mL (≈ 187 µM)
Staphylococcus aureus [4]
  MIC: 15.6 µg/mL (≈ 46.7 µM)
Staphylococcus aureus [5]
  MIC: 31.2 µg/mL (≈ 93.5 µM)

## CN[C@H](CC(C)C)C(=O)N[C@H]1C(=O)N[C@@H](CC(N)=O)C(=O)N[C@H]2C(=O)N[C@H]3C(=O)N[C@H](C(=O)N[C@H](C(=O)O)c4cc(O)cc(O)c4-c4cc3ccc4O)[C@H](O)c3ccc(c(Cl)c3)Oc3cc2cc(c3O[C@@H]2O[C@H](CO)[C@@H](O)[C@H](O)[C@H]2O[C@H]2C[C@](C)(N)[C@H](O)[C@H](C)O2)Oc2ccc(cc2Cl)[C@H]1O [VANCOMYCIN]
Staphylococcus aureus [1]
  MIC: 1.95 µg/mL (≈ 1.35 µM)
Staphylococcus aureus [2]
  MIC: ≤ 0.97 µg/mL
Staphylococcus aureus [3]
  MIC: ≤ 0.97 µg/mL
Staphylococcus aureus [4]
  MIC: ≤ 0.97 µg/mL
Staphylococcus aureus [5]
  MIC: ≤ 0.97 µg/mL
